# Laboratory results from ChEMBL document CHEMBL4359825, “Synthesis of novel S-linked dihydroartemisinin derivatives and evaluation of their anticancer activity” (Eur J Med Chem, 2019).
# Active and inactive are the calls of the source. The rule behind the calls is not given here.
# Legend:
# LNCaP = assay: Anticancer activity against human LNCAP cells assessed as cell viability measured after 72 hrs by MTT assay (reference value: 100 +/- 5.0 %); type: functional; set-up: concentration or dose not given beside the values
# PC-3 [1] = assay: Anticancer activity against human PC3 cells assessed as cell viability measured after 72 hrs by MTT assay (reference value: 100 +/- 18.8 %); type: functional; set-up: concentration or dose not given beside the values
# A-431 [2] = assay: Anticancer activity against human A431 cells assessed as cell viability measured after 72 hrs by MTT assay (reference value: 100 +/- 11.7 %); type: functional; set-up: concentration or dose not given beside the values
# HeLa = assay: Anticancer activity against human HeLa cells assessed as cell viability measured after 72 hrs by MTT assay (reference value: 100 +/- 11.5 %); type: functional; set-up: concentration or dose not given beside the values
# HepG2 [3] = assay: Anticancer activity against human HepG2 cells assessed as cell viability measured after 72 hrs by MTT assay (reference value: 100 +/- 6.5 %); type: functional; set-up: concentration or dose not given beside the values
# MDA-MB-231 [4] = assay: Anticancer activity against human MDA-MB-231 cells assessed as cell viability measured after 72 hrs by MTT assay (reference value: 100 +/- 20.0 %); type: functional; set-up: concentration or dose not given beside the values
# A549 = assay: Anticancer activity against human A549 cells assessed as cell viability measured after 72 hrs by MTT assay (reference value: 100 +/- 9.6 %); type: functional; set-up: concentration or dose not given beside the values
# PC-3 [5] = assay: Anticancer activity against human PC3 cells assessed as reduction in cell viability measured after 72 hrs by MTT assay; type: functional, cell-based; conditions: PC-3, 72 h
# A-431 [6] = assay: Anticancer activity against human A431 cells assessed as reduction in cell viability measured after 72 hrs by MTT assay; type: functional, cell-based; conditions: A-431, 72 h
# HepG2 [7] = assay: Anticancer activity against human HepG2 cells assessed as reduction in cell viability measured after 72 hrs by MTT assay; type: functional, cell-based; conditions: HepG2, 72 h
# MDA-MB-231 [8] = assay: Anticancer activity against human MDA-MB-231 cells assessed as reduction in cell viability measured after 72 hrs by MTT assay; type: functional, cell-based; conditions: MDA-MB-231, 72 h
# [9] = Elimination half-life in Sprague-Dawley rat at 10 mg/kg administered as iv bolus dose by EC-HPLC analysis; type: ADME, organism-based; conditions: in vivo, read-out: beta t1/2
# [10] = Solubility of compound in water; type: physicochemical; conditions: buffer
# PC-3 [11] = assay: Cell cycle arrest in human PC3 cells assessed as accumulation at G0/G1 phase at 3 uM measured after 48 hrs by RNase/propidium iodide staining based flow cytometry analysis (reference value: 35.13 %); type: functional
# PC-3 [12] = assay: Cell cycle arrest in human PC3 cells assessed as accumulation at S phase at 3 uM measured after 48 hrs by RNase/propidium iodide staining based flow cytometry analysis (reference value: 42.03 %); type: functional
# PC-3 [13] = assay: Cell cycle arrest in human PC3 cells assessed as accumulation at G2/M phase at 3 uM measured after 48 hrs by RNase/propidium iodide staining based flow cytometry analysis (reference value: 22.84 %); type: functional
# PC-3 [14] = assay: Cell cycle arrest in human PC3 cells assessed as accumulation at G0/G1 phase at 10 uM measured after 48 hrs by RNase/propidium iodide staining based flow cytometry analysis (reference value: 35.13 %); type: functional
# PC-3 [15] = assay: Cell cycle arrest in human PC3 cells assessed as accumulation at S phase at 10 uM measured after 48 hrs by RNase/propidium iodide staining based flow cytometry analysis (reference value: 42.03 %); type: functional
# PC-3 [16] = assay: Cell cycle arrest in human PC3 cells assessed as accumulation at G2/M phase at 10 uM measured after 48 hrs by RNase/propidium iodide staining based flow cytometry analysis (reference value: 22.84 %); type: functional
# PC-3 [17] = assay: Induction of apoptosis in human PC3 cells assessed as loss of cell morphology at 3 to 10 uM after 72 hrs by phase contrast microscopy; type: functional, cell-based
# Summary of the method: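 PC-3 cells in exponential growth exposed to 3 or 10 μM for 72 h, washed gently with PBS, and apoptotic morphology recorded by phase-contrast microscopy.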
# PC-3 [18] = assay: Induction of apoptosis in human PC3 cells assessed as nuclear condensation at 3 to 10 uM after 72 hrs by Hoechst 33342 staining based fluorescence microscopy; type: functional, cell-based
# Summary of the method: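 PC-3 cells treated 72 h with 3 or 10 μM, stained with Hoechst 33342 for 15 min at room temperature in the dark, washed with PBS, and nuclei examined by fluorescence microscopy for condensation.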
# PC-3 [19] = assay: Effect on Pin1 expression in human PC3 cells at 0.1 to 10 uM measured after 72 hrs by Western blot analysis; type: functional, cell-based
# Summary of the method: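 Western blot: PC-3 seeded 1.25 × 10^5/well, exposed to 0.1–10 μM for 72 h. Lysed in 2× SDS buffer and sonicated; 20–25 μg protein run on 12% SDS gel, transferred to PVDF, blocked in 5% BSA/TBST. Primary antibodies overnight, secondary 1 h; ECL detection, β-actin loading control.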
# PC-3 [20] = assay: Anticlonogenic activity against human PC3 cells assessed as reduction in colony formation at 10 uM incubated for 72 hrs supplemented with fresh medium containing measured after 15 days by colony formation assay; type: functional, cell-based
# Summary of the method: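 Clonogenic assay: PC-3 seeded at 500 cells/well in six-well plates, allowed to adhere overnight, then treated. Medium and compound renewed every 72 h over 15 days. Colonies fixed with 3.7% formaldehyde for 20 min, stained with 0.4% crystal violet and counted. Three experiments, each in quadruplicate, expressed as fold change versus control.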
Compound,Activity (LNCaP),Activity (PC-3 [1]),Activity (A-431 [2]),Activity (HeLa),Activity (HepG2 [3]),Activity (MDA-MB-231 [4]),Activity (A549),other results
CCCCS[C@H]1O[C@@H]2O[C@@]3(C)CC[C@H]4[C@H](C)CC[C@@H]([C@H]1C)[C@@]24OO3,47%,33%,47%,49%,52%,71%,79%,–
C[C@H]1[C@@H](Sc2ccc(C(=O)O)cc2)O[C@@H]2O[C@@]3(C)CC[C@H]4[C@H](C)CC[C@@H]1[C@@]24OO3,41%,32%,31%,55%,45%,64%,76%,–
COC(=O)Cc1ccc(SC2O[C@@H]3O[C@@]4(C)CC[C@H]5[C@H](C)CC[C@@H]([C@H]2C)[C@@]35OO4)cc1 (stereo not given in full),31%,31%,52%,43%,67%,96%,74%,–
CCCCS[C@@H]1O[C@@H]2O[C@@]3(C)CC[C@H]4[C@H](C)CC[C@@H]([C@H]1C)[C@@]24OO3,90%,92%,86%,82%,92%,90%,96%,–
C[C@H]1[C@H](Sc2ccc3ccccc3n2)O[C@@H]2O[C@@]3(C)CC[C@H]4[C@H](C)CC[C@@H]1[C@@]24OO3,77%,33%,93%,87%,96%,90%,100%,–
C[C@H]1[C@H](Sc2ccc(C(=O)O)cc2)O[C@@H]2O[C@@]3(C)CC[C@H]4[C@H](C)CC[C@@H]1[C@@]24OO3,47%,84%,58%,60%,64%,95%,79%,–
C[C@H]1[C@@H](Sc2ccc(Cl)cc2)O[C@@H]2O[C@@]3(C)CC[C@H]4[C@H](C)CC[C@@H]1[C@@]24OO3,37%,99%,36%,41%,36%,70%,52%,–
C[C@H]1[C@@H](Sc2ccc3ccccc3n2)O[C@@H]2O[C@@]3(C)CC[C@H]4[C@H](C)CC[C@@H]1[C@@]24OO3,41%,39%,44%,63%,72%,78%,87%,–
COC(=O)CS[C@@H]1O[C@@H]2O[C@@]3(C)CC[C@H]4[C@H](C)CC[C@@H]([C@H]1C)[C@@]24OO3,60%,32%,75%,79%,80%,98%,91%,–
CCCCCCS[C@H]1O[C@@H]2O[C@@]3(C)CC[C@H]4[C@H](C)CC[C@@H]([C@H]1C)[C@@]24OO3,46%,39%,45%,49%,41%,39%,55%,IC50 (PC-3 [5]): 5.8 µM; IC50 (A-431 [6]): 3.99 µM; IC50 (HepG2 [7]): 10.7 µM; IC50 (MDA-MB-231 [8]): 3.94 µM
C[C@H]1[C@H](Sc2nnnn2C)O[C@@H]2O[C@@]3(C)CC[C@H]4[C@H](C)CC[C@@H]1[C@@]24OO3,78%,47%,87%,95%,95%,75%,89%,–
C[C@H]1[C@@H](O)O[C@@H]2O[C@@]3(C)CC[C@H]4[C@H](C)CC[C@@H]1[C@@]24OO3 [ARTENIMOL],–,–,–,–,–,–,–,half-life [9]: < 1 h; solubility [10]: Soluble
C[C@@H]1CC[C@H]2[C@@H](C)C(=O)O[C@@H]3O[C@@]4(C)CC[C@@H]1[C@]32OO4 [ARTEMISININ],–,–,–,–,–,–,–,Activity (PC-3 [11]): 33.48%; Activity (PC-3 [12]): 44.42%; Activity (PC-3 [13]): 22.1%; Activity (PC-3 [14]): 35.55%; Activity (PC-3 [15]): 48.38%; Activity (PC-3 [16]): 16.07%; Activity (PC-3 [17]): Active; Activity (PC-3 [18]): Active; Activity (PC-3 [19]): inactive; Activity (PC-3 [20]): Active
C[C@H]1[C@@H](Sc2nnnn2C)O[C@@H]2O[C@@]3(C)CC[C@H]4[C@H](C)CC[C@@H]1[C@@]24OO3,97%,28%,97%,93%,93%,86%,100%,–
CCCCCCS[C@@H]1O[C@@H]2O[C@@]3(C)CC[C@H]4[C@H](C)CC[C@@H]([C@H]1C)[C@@]24OO3,36%,90%,35%,44%,35%,72%,70%,–
C[C@H]1[C@H](Sc2ccc([N+](=O)[O-])cc2)O[C@@H]2O[C@@]3(C)CC[C@H]4[C@H](C)CC[C@@H]1[C@@]24OO3,46%,50%,44%,50%,56%,98%,70%,–
COC(=O)CS[C@H]1O[C@@H]2O[C@@]3(C)CC[C@H]4[C@H](C)CC[C@@H]([C@H]1C)[C@@]24OO3,71%,44%,77%,80%,94%,99%,97%,–
C[C@H]1[C@@H](Sc2cccc(C(=O)O)c2)O[C@@H]2O[C@@]3(C)CC[C@H]4[C@H](C)CC[C@@H]1[C@@]24OO3,43%,41%,90%,58%,60%,97%,89%,–
C[C@H]1[C@H](Sc2ccc(Cl)cc2)O[C@@H]2O[C@@]3(C)CC[C@H]4[C@H](C)CC[C@@H]1[C@@]24OO3,37%,70%,42%,48%,42%,97%,55%,–
